In ChEMBL document CHEMBL2177098, “Synthesis and evaluation of novel ¹⁸F labeled 2-pyridinylbenzoxazole and 2-pyridinylbenzothiazole derivatives as ligands for positron emission tomography (PET) imaging of β-amyloid plaques” (J Med Chem, 2012):

What was measured:
Brain = assay: Ratio of drug uptake in brain at 2 mins to drug uptake in brain at 60 mins in iv dosed ICR mouse; assay type: ADME, organism-based; conditions: in vivo
[1] = Displacement of [125I]-IMPY from amyloid beta (1 to 42) fibrils after 2 hrs by gamma-counting analysis
Summary of the method: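 Competition binding with aggregated Aβ1-42 fibrils and [125I]IMPY (60000−100000 cpm/100 μL) in 0.05% BSA (1 mL total); inhibitors 10⁻⁴−10^−8.5 M in ethanol. Incubated 37 °C for 2 h, then GF/B vacuum filtration with PBS (0.02 M, pH 7.4) washes and γ counting. Three repeats; IC50 converted to Ki by Cheng−Prusoff.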

With `CNc1ccc(/C=C/c2ccc(OCCOCCOCC[18F])cc2)cc1` [FLORBETABEN F18] the Ratio (Brain) was 3.13 and the Ki [1] was 6.7 nM.
